Results collected from several papers.
Protocols differ between the studies behind these lines.
Target: Mitogen-activated protein kinase 13 (MAPK13, Homo sapiens, UniProt O15264)
Residues used in one study (O15264 1-365): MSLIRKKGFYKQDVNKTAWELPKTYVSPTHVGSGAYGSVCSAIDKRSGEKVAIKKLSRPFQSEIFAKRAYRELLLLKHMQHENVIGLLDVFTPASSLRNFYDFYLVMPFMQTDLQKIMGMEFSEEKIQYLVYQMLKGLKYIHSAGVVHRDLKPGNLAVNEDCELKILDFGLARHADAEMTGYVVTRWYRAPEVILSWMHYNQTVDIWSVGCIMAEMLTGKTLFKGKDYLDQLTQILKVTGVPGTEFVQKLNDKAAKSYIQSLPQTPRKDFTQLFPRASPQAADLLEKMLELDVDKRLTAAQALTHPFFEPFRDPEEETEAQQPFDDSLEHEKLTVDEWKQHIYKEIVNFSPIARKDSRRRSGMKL

Compound	assay	setting	measurement	value
COc1ncccc1-c1cnn2ccc(N3CCN(C(=O)OC(C)C)CC3)nc12	binding, competition with immobilised ligand	1 µM	remaining binding	100%
O=c1[nH]c2ccccc2n1C1CCN(Cc2ccc(-c3[nH]c4cc5ncnc5cc4nc3-c3ccccc3)cc2)CC1	cell-free assay	0.5 µM	remaining signal	102%
Cn1cc(-c2cc(F)cc(N3CCn4c(cc5c4CCCC5)C3=O)c2CO)cc(Nc2ccc(N3CCN(C4COC4)CC3)cn2)c1=O	enzyme activity, inhibitor	0.1 µM	inhibition	15%
Cc1nn(C)cc1-c1nc2c(N3CCN(Cc4ccc(Cl)cc4)CC3)c(Cl)cnc2[nH]1	binding, competition with immobilised ligand	1 µM	remaining binding	100%
CC(C)(C)c1cc(C=C(C#N)C#N)cc(Br)c1O	enzyme activity, inhibitor	0.5 µM	remaining activity	98.5%
N#CC1(c2ccccn2)CCN(Cc2cc(C(=O)O)c(=O)n3ccccc23)CC1	cell-free assay, competition with immobilised ligand	1 µM	remaining binding	100%
COc1cc(Nc2ncc(F)c(Nc3ccc4c(n3)NC(=O)C(C)(C)O4)n2)cc(OC)c1OC	binding, competition with immobilised ligand	10 µM	inhibition	100%
Cn1cncc1[C@](O)(COc1ccc(C#N)cc1-c1ccc(OC(F)(F)F)cc1)c1ccc(C#N)cc1	cell-free assay, competition with immobilised ligand	1 µM	remaining binding	87%
Cn1cc(-c2cccc(N3CCc4c(sc5c4CC(C)(C)C5)C3=O)c2CO)cc(Nc2ccncn2)c1=O	enzyme activity, inhibitor	1 µM	inhibition	5%
